For series [1], the target named is T1, Rap guanine nucleotide exchange factor 3 (Homo sapiens) (UniProt O95398).
T1 sequence (whole entry): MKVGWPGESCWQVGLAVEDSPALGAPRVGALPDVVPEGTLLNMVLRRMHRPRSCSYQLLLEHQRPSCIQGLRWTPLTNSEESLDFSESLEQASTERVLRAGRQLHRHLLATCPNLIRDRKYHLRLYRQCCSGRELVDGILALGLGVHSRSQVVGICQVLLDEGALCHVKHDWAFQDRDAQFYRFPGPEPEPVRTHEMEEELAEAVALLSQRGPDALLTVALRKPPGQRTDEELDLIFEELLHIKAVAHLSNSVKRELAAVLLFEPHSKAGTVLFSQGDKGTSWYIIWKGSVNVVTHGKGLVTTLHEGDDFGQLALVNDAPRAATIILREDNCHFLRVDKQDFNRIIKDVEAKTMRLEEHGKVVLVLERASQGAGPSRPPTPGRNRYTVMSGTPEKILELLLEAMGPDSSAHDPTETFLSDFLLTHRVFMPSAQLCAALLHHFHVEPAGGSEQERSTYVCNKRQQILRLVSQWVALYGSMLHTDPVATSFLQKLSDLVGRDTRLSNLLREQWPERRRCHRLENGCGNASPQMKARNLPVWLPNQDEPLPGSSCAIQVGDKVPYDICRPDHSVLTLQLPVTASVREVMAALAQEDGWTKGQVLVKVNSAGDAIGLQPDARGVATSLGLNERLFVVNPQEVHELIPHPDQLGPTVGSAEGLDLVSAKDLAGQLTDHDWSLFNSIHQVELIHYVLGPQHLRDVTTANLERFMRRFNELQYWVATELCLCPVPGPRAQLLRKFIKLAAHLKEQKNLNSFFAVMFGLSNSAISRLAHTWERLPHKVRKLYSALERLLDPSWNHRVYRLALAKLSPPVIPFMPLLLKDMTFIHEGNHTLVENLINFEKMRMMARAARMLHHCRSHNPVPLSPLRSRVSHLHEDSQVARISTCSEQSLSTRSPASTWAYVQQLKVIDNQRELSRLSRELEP
In words: Binding affinity to human EPAC1 cAMP binding domain (149 to 318 residues) assessed as peak size at 50 to 200 uM using aggregate form of compound by dynamic light scattering analysis. The method, boiled down:
(§1)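 Dynamic light scattering in NMR buffer, samples filtered through 0.22 μm and centrifuged 5 min at 13 500 rpm before measurement. Autocorrelation accumulated 150 s at a 173° scattering angle, in replicates of 3–5, with water viscosity used in analysis; intensity or volume size distributions reported.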

A short description of series [2]: Binding affinity to Triton-X 100 assessed as change in chemical shift at 100 uM by 1H-NMR spectra analysis.
For series [3], the target named is T1, Rap guanine nucleotide exchange factor 3 (Homo sapiens). In words: Binding affinity to human EPAC1 cAMP binding domain (149 to 318 residues) assessed as residue-dependent change in chemical shift at 100 uM using aggregate form of compound by [15N-1H]HSQC spectroscopic analysis.
The target in series [4] is T2, Albumin (Homo sapiens, UniProt P02768). In words: Displacement of ANS from human serum albumin up to 50 uM by fluorescence assay. The method, boiled down:
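Fluorescence competition: 2.5 μM HSA with 5 or 100 μM ANS, ligand added over a concentration range. Excitation 360 nm; emission read at 460 and 480 nm to check for blue shift. Signal normalized between ANS alone (minimum) and HSA:ANS (maximum).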

Series [5] in a line: Binding affinity to Triton-X 100 assessed as inter-molecular cross relaxation at 100 uM by NOESY spectra analysis. The procedure, abridged:
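2D NOESY and ROESY of 100 μM ESI with 0.025% Triton X-100 or 500 μM ESI with 0.05% Triton X-100; 2K × 512 complex points, 12 ppm spectral width centred at 4.7 ppm, intra- and intermolecular cross-peaks mapped.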

Series [6] in a line: Aggregation property of the compound assessed as change in peak intensity by measuring concentration at which peak intensities deviated from the linear correlation by 1H-NMR analysis. In kind it is physicochemical. The procedure, abridged:
(§2)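 Line widths, chemical shifts and peak intensities tracked; CAC taken as the concentration where intensities deviate from linear dependence, or, for line width, the minimal concentration that increases peak width.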

In series [7] the target is T2, Albumin. In words: Binding affinity to human serum albumin assessed as inhibition of compound aggregation at 500 uM by surface plasmon resonance analysis. Background: In SPR one partner is held on a chip, and binding of the other changes the refractive index at the surface.
The target in series [8] is T2, Albumin. In words: Binding affinity to human serum albumin assessed as inhibition of compound aggregation at 250 uM by surface plasmon resonance analysis. The method, boiled down:
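SPR on a nonfunctionalized gold nanoparticle sensor; samples in NMR buffer with DMSO at 1.25%, injected at 33 μL/min alongside matched DMSO controls (with HSA where present, 25 μM), in duplicate. Surface regenerated only after HSA-containing injections.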

Series [9] is described as follows: Aggregation property of the compound in NMR buffer assessed as aggregate size at 500 uM by dynamic light scattering analysis. It is filed as physicochemical. The procedure, abridged: as §1
In series [10] the target is T3, Rap guanine nucleotide exchange factor 3 (Homo sapiens, UniProt O95398).
T3 sequence (O95398 whole entry): T1 sequence (whole entry)
The experiment in a line: Inhibition of 8-NBD-cAMP binding to human EPAC1 cAMP binding domain (149 to 318 residues) by fluorescence assay.

Series [11] deals with T1, Rap guanine nucleotide exchange factor 3 (Homo sapiens). In words: Binding affinity to human EPAC1 cAMP binding domain (149 to 318 residues) at 100 uM in presence of triton X-100 by [15N-1H]HSQC spectroscopic analysis.
Series [12] concerns the target T2, Albumin. In words: Displacement of [13C]oleic acid from human serum albumin by CH-HSQC spectra analysis. The method, boiled down: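 Fatty-acid-free recombinant HSA at 250 μM in sodium phosphate buffer (20 mM NaPO4, pH 7.6, 50 mM NaCl, D2O), 37 °C for 30 min. 13C-oleic acid (100 mM stock in DMSO-d6, warmed to 50 °C for 10 min) added to 1.5 mM, then 2 h at 37 °C. CH-HSQC at 298 K; loss of site-specific cross-peaks A–H scored.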

A short description of series [13]: Aggregation property of the compound assessed as shift in peak width by 1H-NMR analysis. In kind it is physicochemical. The procedure, abridged:
as §2

The nature of series [14]: Binding affinity to Triton-X 100 assessed as line broadening at 100 to 300 uM by 1H-NMR analysis.
Series [15] addresses T1, Rap guanine nucleotide exchange factor 3 (Homo sapiens). The experiment in a line: Binding affinity to human EPAC1 cAMP binding domain (149 to 318 residues) assessed as peak size at 50 to 200 uM by dynamic light scattering analysis. The procedure, abridged:
as §1

Series [16] addresses T2, Albumin. The experiment in a line: Binding affinity to human serum albumin assessed as inhibition of compound aggregation at 200 to 500 uM by dynamic light scattering analysis. The method, boiled down:
as §1

For series [17], the target named is T2, Albumin. The experiment in a line: Displacement of dansylated phenylalanine from human serum albumin by fluorescence assay. Conditions: read-out: Kd(app). The procedure, abridged:
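Competition of ligand against 100 μM dansyl-phenylalanine (binds Sudlow sites 1 and 2) bound to 2.5 μM HSA. Excitation 370 nm, emission 480 nm. Fractional saturation modelled with two sites, free HSA assumed negligible; least-squares fit with no further ESI sites, giving maximum apparent dissociation constants.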

Series [18] in a line: Reversible binding affinity to Triton-X 100 at dilution from 100 uM by 1H-NMR spectra analysis.
Series [19] is described as follows: Binding affinity to Triton-X 100 assessed as line broadening at 100 uM by 1H-NMR spectra analysis.

The source made the active and inactive calls. No cut-off for these calls is given here.

T2 sequence (P02768 whole entry): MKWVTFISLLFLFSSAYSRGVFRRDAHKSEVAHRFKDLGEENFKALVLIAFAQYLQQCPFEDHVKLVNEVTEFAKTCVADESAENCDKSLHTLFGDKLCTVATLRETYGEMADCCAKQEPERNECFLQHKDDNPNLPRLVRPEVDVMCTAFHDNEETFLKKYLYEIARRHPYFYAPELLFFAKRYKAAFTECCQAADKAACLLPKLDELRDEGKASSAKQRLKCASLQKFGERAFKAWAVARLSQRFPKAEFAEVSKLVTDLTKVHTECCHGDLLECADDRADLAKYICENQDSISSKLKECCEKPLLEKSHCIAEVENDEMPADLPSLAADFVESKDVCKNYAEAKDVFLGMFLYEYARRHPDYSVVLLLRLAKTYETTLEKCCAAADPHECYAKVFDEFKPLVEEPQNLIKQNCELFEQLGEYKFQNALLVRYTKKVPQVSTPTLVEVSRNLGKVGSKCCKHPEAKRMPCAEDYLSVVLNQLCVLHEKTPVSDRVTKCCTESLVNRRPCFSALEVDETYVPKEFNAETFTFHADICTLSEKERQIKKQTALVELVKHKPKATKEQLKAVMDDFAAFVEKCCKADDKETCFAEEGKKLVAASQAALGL

`CC(C)(C)c1cc(C(=O)/C(C#N)=N/Nc2cccc(Cl)c2)no1`: the Activity was 250 nm in series [1]; “Active” in series [4]; 150 µM in series [6]; 90 to 600 nm in series [9]; “Active” in [12]; “Not Active” in series [13]. For the same compound, the Activity in series [15] is less than 5 nm. Besides, the result in series [2], in series [3], in [5], in [11], in series [14] and in series [18] was Active. Further, in series [19], the outcome was Active. The “inhibition (INH)” value in series [7] is “Not Active”; in series [8], “Active”; in series [16], “Active”. Also, the Kd in series [10] is 20 µM; in [17], 0.099 µM.

Source of the values: ChEMBL document CHEMBL4396878, “Mechanisms of Specific versus Nonspecific Interactions of Aggregation-Prone Inhibitors and Attenuators” (J Med Chem, 2019).
